CHO parental Ca: ATP-evoked calcium signal inhibitors, parental CHO, primary screen, counter-screen for OX1R antagonist project, cell-based, fluorescence, Fluo-8 calcium dye | parental CHO-K1, ATP-induced calcium, Fluo-8 fluorescence | inhibition, % at 5.6 µM | 330,000 tested, 0.63% active;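 active = inhibition above that plate's mean sample inhibition plus 3 SD, cut at about 26% in these data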;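 note: 0% = ATP-challenged DMSO wells and 100% = DMSO wells without ATP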
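Measured by: calcium-sensitive Fluo-8 fluorescence / Test system: CHO parental line / Controls: ATP-challenged DMSO wells low, unchallenged DMSO wells high / Measure: % inhibition / Compound: single nominal dose of 5.6 µM per compound / Replicates: single well per compound, no replicates / Reagent: ATP as calcium-mobilizing challenge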
OX1R antag-1: OX1R (HCRTR1) antagonists, primary screen, fluorescence, CHO/OX1R cells, Fluo-8 calcium, orexin A; Orexin/Hypocretin receptor type 1 (Homo sapiens), O43613; inhibition, % at 5 µM; Fluo-8 calcium fluorescence; AID 434989, 2010; 330,000 tested, 0.43% active;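 active = inhibition above its plate's threshold, mean inhibition of all tested compounds on the plate plus 3 SD, cut at about 37% in these data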;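 note: 0% = orexin A challenge wells and 100% = SB-334867-A antagonist wells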
OX1R antag-2: antagonists of human orexin 1 receptor (OX1R). OX1R-expressing cells, FRET antagonist read-out. inhibition, % at 6.6 µM. 330,000 tested, 1.8% active. AID 485270, 2010; in the data active = inhibition mostly above about 38%, no sharp cut-off; inactive = mostly below about 40%;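 note: 0% = agonist challenge alone and 100% = reference antagonist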
GPR7 antagonist: GPR7 receptor antagonists, primary screen, cell-based, fluorescence, single concentration | inhibition, % at 4.4 µM | AID 1861, 2009 | Neuropeptides B/W receptor type 1 (Homo sapiens), P48145 | 290,000 tested, 1.1% active | GPR7-expressing cells, fluorescence antagonist assay; in the data active = inhibition above about 16%, passing the limit was not always enough;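 note: cells stimulated with the agonist NPW; 0% = agonist with vehicle and 100% = vehicle without agonist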
GalR3 antag: GalR3 antagonists in HEK293 cells, primary screen, cell-based, fluorescence readout. HEK293 GalR3-CNG cAMP membrane potential fluorescence; galR3 body fused to GalR1 C-terminus. inhibition, % at 3 µM. 360,000 tested, 0.44% active. AID 651719, 2012;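 active = inhibition above the screen-wide average plus 3 SD, cut at about 13% in these data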;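 note: forskolin and galanin both at EC90 stimulate the cells; cAMP rise reported by CNG channel membrane potential dye signal; 0% = forskolin plus galanin with DMSO and 100% = forskolin alone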
Target sequence (O60755 1-299 limits assumed): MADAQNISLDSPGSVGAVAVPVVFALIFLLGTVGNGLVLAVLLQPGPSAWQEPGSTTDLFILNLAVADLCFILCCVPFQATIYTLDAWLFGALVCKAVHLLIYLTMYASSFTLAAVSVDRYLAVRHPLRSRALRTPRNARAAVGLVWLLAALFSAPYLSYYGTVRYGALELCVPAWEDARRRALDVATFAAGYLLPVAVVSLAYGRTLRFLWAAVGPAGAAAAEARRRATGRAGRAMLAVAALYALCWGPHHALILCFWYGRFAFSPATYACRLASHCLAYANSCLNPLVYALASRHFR
OX1R HTRF conf: OX1R (HCRTR1) antagonists, confirmation, cell-based, HTRF. shares compounds with OX1R antag-2. OX1R-expressing cells, HTRF antagonist assay. inhibition, % at 6.6 µM. 1,800 tested, 49% active. AID 492964, 2010; in the data active = inhibition above about 55%;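 note: CHO cells expressing OX1R stimulated with orexin A at about EC80; 0% = agonist challenge alone and 100% = reference antagonist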
CHO-K1 HTRF cnt: signal inhibition in parental CHO-K1 cells, counter-screen for OX1R antagonist project, cell-based, HTRF; shares compounds with OX1R antag-2; HTRF counterscreen; inhibition, % at 6.6 µM; 1,800 tested, 48% active; in the data active = inhibition above about 17%;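 note: 0% = agonist challenge with vehicle and 100% = vehicle alone without agonist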
Starred values were filed as active, the others as inactive; x = not tested or not shown. This is a sample that favours compounds with a hit; in the whole collection about 3.1% have one here.

SMILES | CHO parental Ca | OX1R antag-1 | OX1R antag-2 | GPR7 antagonist | GalR3 antag | OX1R HTRF conf | CHO-K1 HTRF cnt
Cn1cc(/C=N\O)nc2c(=O)n(-c3ccccc3)c(=O)nc1-2 | -7 | -2 | 78* | -7 | -2 | 68* | 89*
CCS(=O)(=O)NCC(c1ccco1)N1CCN(c2ccccc2F)CC1 (centres undefined) | -19 | -10 | 19 | -3 | 3 | x | x
O=C(NC1C2CCCC1CN(C1CC1)C2)c1ccc(Cl)cc1 (centres undefined) | x | x | x | -18 | -10 | x | x
O=C(Nc1cccc(-c2nc3ccccc3[nH]2)c1)c1ccccn1 | -17 | -14 | 88* | -12 | -6 | 86* | 9
COc1ccc(NC(=O)N[C@H]2C=C[C@@H](CC(=O)NC3CCC3)O[C@@H]2CO)cc1 | x | x | x | x | 7 | x | x
COc1ccc(CN(C)C[C@@H]2OCc3cnnn3CCCC(=O)N([C@@H](C)CO)C[C@H]2C)cc1 | x | x | x | x | -6 | x | x
O[C@@H](c1cc(C(F)(F)F)nc2c(C(F)(F)F)cccc12)[C@H]1CCCCN1 | 13 | -10 | 3 | x | x | x | x
CC1CCCN(C(=O)COc2ccc(Nc3ccccc3)cc2)C1 (centres undefined) | -19 | -8 | 27 | -15 | 0 | x | x
CC(=O)c1cccc(-c2ccnc3c2CC(C(=O)NCC2CCOCC2)O3)c1 (centres undefined) | x | x | x | x | -8 | x | x
CC(=O)N1CCn2c3c(c(=O)c4cc(C)ccc42)CCC31 (centres undefined) | -5 | -11 | 82* | -5 | -4 | 29 | 13
CCCCNC(=O)C(NC(=O)c1cccnc1)C(=O)c1ccccc1 (centres undefined) | x | x | x | x | -6 | x | x
CCN1CCN(C2=C(NS(=O)(=O)c3ccc(NC(C)=O)cc3)C(=O)c3ccccc3C2=O)CC1 | -18 | -12 | 94* | 0 | 1 | 59* | 104*
CCOc1cc(/C=C2/NC(=O)NC2=O)cc([N+](=O)[O-])c1O | 6 | 4 | 80* | -17 | -4 | 49 | 74*
COc1cc2[nH]c3c(Cl)ncnc3c2cc1OC | -3 | -4 | 19 | -7 | -10 | x | x
CC(Cl)C(=O)Nc1cc(C(F)(F)F)ccc1N1CCOCC1 (centres undefined) | 0 | -22 | 94* | -13 | -3 | 16 | -4
Cc1ccccc1NC(=O)Nc1nc(C(N)C2CCCCC2)cs1 (centres undefined) | x | x | x | x | -8 | x | x
C[C@H](O)[C@@H]1C(=O)N2CCc3c([nH]c4ccccc34)[C@@H]2C[C@@H]1N(C)C(=O)c1cc(Cl)cc(Cl)c1 | x | x | x | x | -4 | x | x
CC(=O)N1CCN(c2ccc(C(N)=O)cc2[N+](=O)[O-])CC1 | -2 | 8 | 81* | -1 | 0 | 27 | 30*
C[C@@H]1CN([C@@H](C)CO)C(=O)CCCn2nncc2CO[C@H]1CN(C)S(=O)(=O)c1cccs1 | x | x | x | x | -5 | x | x
CCOc1ccc(/C(C)=N/NC(=O)c2nnn(-c3nonc3N)c2-c2cccs2)cc1 | 1 | 2 | 18 | -13 | -10 | x | x
O=C(CSc1nc(O)c(C2CCCCC2)c(=O)[nH]1)Nc1ccccc1Cl | -13 | -10 | 79* | -3 | 0 | 20 | 1
CCCN1CCN(c2ccc([N+](=O)[O-])cc2C#N)CC1 | -13 | -19 | 83* | 2 | -9 | 39 | 46*
Cc1ccccc1-c1nnc(NC(=O)c2cc3ccccc3oc2=O)s1 | x | x | x | -12 | x | x | x
N#CCSc1nc(-c2ccccc2)nc2ccccc12 | -13 | 18 | 94* | -12 | -11 | 89* | 5
